Screens (PubChem BioAssay)
The list is not random: actives were taken first. Their share in the collection is about 2.5%.
PglD inh = PglD (C. jejuni) enzyme inhibition; inhibition, % at 12.5 µM; 360,000 compounds, 0.098% hits; purified PglD enzyme, DTNB colorimetric CoA detection; in the data active means inhibition above about 16%, passing the limit was not always enough; inconclusive means no clear call, values can overlap the other calls
DENV2 CPE = protects cells from dengue virus 2 cytopathic effect. AID 651640. 350,000 compounds, 1.7% hits. CPE inhibition, % at 9.99 µM. DENV2-infected cells, cytopathic effect rescue, plate reader; in the data active means CPE inhibition above about 20%, passing the limit was not always enough; inconclusive means no clear call, values can overlap the other calls; tested in BHK-21 cells
SIRT5 block = sirtuin-5 (human) deacylase inhibition; Q9NXA8; Purified SirT5, succinyl-peptide AMC, trypsin-coupled fluorescence; inhibition, % at 15 µM; 330,000 compounds, 1.1% hits; in the data active means inhibition above about 15%; inconclusive means no clear call, values can overlap the other calls
ERAP1 HTS inh = blocks human ERAP1 aminopeptidase activity | Q9NZ08 | inhibition, % at 10.7 µM | recombinant ERAP1, Leu-AMC fluorescence, 60 min | 340,000 compounds, 0.15% hits;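 active means mean replicate inhibition of at least 30%, or all replicates individually reaching that 30% level; inactive means mean below 30% and not every replicate reaching it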
E-selectin induc = induces E-selectin expression in human endothelial cells. P16581. HUVEC E-selectin immunofluorescence imaging; normalized: neutral wells 0, TNF-alpha wells 100. activation, % at 7.58 µM. 260,000 compounds, 0.37% hits;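 active means mean E-selectin-positive cell signal at least 10% of the positive control, reached in at least 60% of replicates, without over 20% cell loss; inconclusive means no rule given, readout overlaps actives, possibly toxicity-flagged; inactive means the rest, including those meeting only one limit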
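System: HUVEC / Compound: single concentration / Signal: immunofluorescence imaging / Read-out: percent E-selectin-positive cells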
Numbers stand for hits; – = inactive; ? = inconclusive; · = no result given; ! = not active in a repeat.

SMILES	PglD inh	DENV2 CPE	SIRT5 block	ERAP1 HTS inh	E-selectin induc
COc1ccc(S(=O)(=O)Nc2ccc3c(c2)CC(=O)N([C@@H](C)CO)C[C@@H](C)[C@H](CN(C)S(=O)(=O)c2ccc(C)cc2)O3)cc1	–	–	18.5	–	–
C[C@H]1CN([C@@H](C)CO)C(=O)Cc2cc(NC(=O)Cc3cn(C)c4ccccc34)ccc2O[C@@H]1CN(C)C(=O)Nc1cccc2ccccc12	–	21	–	–	–
OCC[C@H]1C[C@@H](O)[C@H](O)[C@@]2(Cc3ccccc3CCO2)O1	–	23	–	–	–
O=C(c1ccccc1F)N1C[C@@H]2[C@H](c3ccccc31)[C@H](CO)N2C(=O)c1ccncc1	–	–	–	–	–
O=C(CN(C(=O)CNS(=O)(=O)c1ccccc1)c1ccc2c(c1)OCCO2)NCc1ccco1	–	·	·	·	·
Cc1ccc(NC(=O)CNCC(c2ccccc2)N(C)C)cc1F (stereo not drawn)	–	–	–	–	·
CCN1CCN(Cc2ccc(NC(=O)c3ccc(C)c(NC(=O)N4CCNC4=O)c3)cc2C(F)(F)F)CC1	–	120!	–	–	–
CCCCCCCC1c2c(c(C)c(C)oc2=O)Oc2c(C)c(C)oc(=O)c21	–	89.5	·	–	–
CCC(=O)N1C[C@H]2[C@@H](c3ccccc31)[C@@H](CO)N2CC1CCCC1	–	–	16.2	–	–
C[C@@H]1CN([C@@H](C)CO)C(=O)c2cc(NC(=O)Nc3cccc4ccccc34)ccc2O[C@@H](C)CCCCO[C@H]1CN(C)C(=O)C1CCCCC1	–	22	–	–	–
CSc1cccc(NC(=O)COc2cccc3ccccc23)c1	–	·	·	·	·
O=C(C[C@@H]1CC[C@H]2[C@@H](COC[C@H](O)CN2C(=O)Nc2ccc(F)cc2)O1)NC1Cc2ccccc2C1	–	25	–	–	–
COc1ccc(-c2sc(Nc3ccccc3)n[n+]2-c2ccc(F)cc2)c(OC)c1OC	–	136	–	–	·
CCOC(=O)Cc1sc(N)nc1C	–	41	–	–	·
CCCN1Cc2cccc(C(=O)Nc3ccc4c(c3)OCCO4)c2C1=O	–	94	·	–	–
Cc1ccc(S(=O)(=O)Nc2cccc3c2O[C@H](CN(C)CC2CC2)[C@@H](C)CN([C@H](C)CO)C3=O)cc1	–	–	–	–	–
O=C(NC1CCCC1)C(C1CC1)n1c(C2CC2)nc2ccccc21 (stereo not drawn)	·	–	–	–	–
CCN1CCN(Cc2ccc(NC(=O)c3ccc(C)c(NC(=O)c4nccn4C)c3)cc2C(F)(F)F)CC1	–	–	·	·	–
CCOC(=O)C1=C(C)NC(=O)NC1c1ccc(N(C)C)cc1 (stereo not drawn)	–	70	–	–	–
O=C(NCc1ccco1)c1cc(S(=O)(=O)N2CCCCC2)ccc1Cl	–	–	–	–	·
COCC(=O)N1C[C@@H]2[C@H](c3ccccc31)[C@H](CO)N2C(=O)Nc1ccccc1Cl	–	27	–	–	–
C[C@@H]1CN([C@@H](C)CO)C(=O)Cc2cc(NC(=O)CCN3CCOCC3)ccc2O[C@@H]1CN(C)Cc1ccc(C(F)(F)F)cc1	–	–	–	–	·
COCC#Cc1ccc([C@@H]2[C@@H](CO)N3C(=O)CN(C(=O)C4CC4)C[C@H]23)cc1	·	–	–	–	–
O=C(NCCc1c[nH]c2ccccc12)/C(=C/c1ccco1)NC(=O)c1ccco1	·	–	–	–	–
Cc1ccccc1CN1CCCC(C(=O)Nc2ccc(-c3ccn[nH]3)cc2)C1 (stereo not drawn)	–	–	–	–	–
SMILES	PglD inh	DENV2 CPE	SIRT5 block	ERAP1 HTS inh	E-selectin induc
COc1ccc(NC(=O)Nc2cccc3c2O[C@H](CN(C)S(=O)(=O)c2ccc(Cl)cc2)[C@H](C)CN([C@@H](C)CO)C3=O)cc1	–	–	–	–	–
CC(C)C#Cc1cnc2c(c1)C(=O)N([C@H](C)CO)C[C@H](C)[C@@H](CN(C)C(=O)Nc1ccccc1)O2	–	–	–	–	–
Cc1c([N+](=O)[O-])cc(C(=O)NCc2ccc(F)cc2)cc1[N+](=O)[O-]	·	–	111	–	·
COc1ccc(NC(=O)Nc2ccc3c(c2)C(=O)N([C@H](C)CO)C[C@H](C)[C@@H](CN(C)Cc2ccccc2)O3)cc1	–	43	–	–	–
CCCS(=O)(=O)c1cnc(C2COc3ccccc3O2)nc1N (stereo not drawn)	–	–	–	–	–
CN1C(=O)C(O)(CC(=O)/C=C/c2ccco2)c2cc(Br)ccc21 (stereo not drawn)	–	–	–	–	·
C[C@H]1CN([C@@H](C)CO)C(=O)c2cccc(NS(=O)(=O)c3ccccc3)c2O[C@H]1CN(C)Cc1ccc(C(=O)O)cc1	–	–	–	–	–
COc1ccc(S(=O)(=O)Nc2ccc3c(c2)CC(=O)N([C@@H](C)CO)C[C@@H](C)[C@H](CN(C)CC2CCCCC2)O3)cc1	–	–	24	–	–
O=C(COC(=O)c1cc(S(=O)(=O)N2CCOCC2)ccc1F)c1ccc[nH]1	–	·	·	·	–
CCC(=O)Nc1ccc2c(c1)OC[C@@H](C)N(C(C)=O)C[C@H](C)[C@H](OC)CN(C)C2=O	–	27	–	–	–
CCCNC(=O)[C@@H]1[C@@H](CO)[C@@H]2Cn3c(cccc3=O)[C@H]1N2CCC(F)(F)F	–	–	–	–	–
COc1ccc(Nc2c(-c3ccc(C)cc3)nc3cnccn23)cc1	·	–	18	·	–
O=[N+]([O-])c1ccc(COc2ncnc3ccccc23)cc1	·	–	–	–	–
CO[C@@H]1CC[C@H]2CCOc3c(C#N)cccc3C(=O)N(C)C[C@@H](OC)[C@@H](C)C(=O)N(C)C[C@H]1O2	–	–	–	–	–
COc1ccc(NC(=S)N2CCC(C(=O)c3ccc(F)cc3)CC2)cc1	–	37	–	–	·
Cc1noc(C)c1NC(=O)N(C)C[C@@H]1Oc2c(cccc2N(C)C)C(=O)N([C@H](C)CO)C[C@H]1C	–	–	–	–	–
C=CCOC(=O)C1=C[C@@H](c2ccc(C(F)(F)F)cc2)[C@H](CCCO)[C@@H](OCC)O1	–	36!	–	–	–
O=C(C[C@H]1C=C[C@@H](NC(=O)c2ccccc2)[C@H](CO)O1)Nc1ccc(-c2ccccc2)cc1	–	–	–	–	–
C[C@@]12CCC[C@@](C)(C(=O)O)C1CC[C@@]13C[C@@H](NCc4ccccc4)[C@@](C)(CCC12)C3 (stereo partly drawn)	–	–	·	–	–
CCn1nc(NC(C)=O)c2cc3cccc(C)c3nc21	–	–	–	75.0	–
O=C(c1ccc(CNc2c(N3CCCC3)c(=O)c2=O)cc1)N1CCN(C2CCCCC2)CC1	–	78	–	–	–
C=CCOC(=O)C1=C[C@H](c2ccc(C(F)(F)F)cc2)[C@@H](CCCO)[C@H](OCC)O1	–	–	–	–	–
O=C(C[C@@H]1C/C=C\C[C@H](Cc2ccc(F)cc2)C(=O)OC[C@H]2CCCN2C1=O)N[C@H](CO)Cc1ccccc1	–	–	·	–	–
CCC(=O)N(C)C[C@H]1Oc2cc(C#CC(C)C)ccc2S(=O)(=O)N([C@H](C)CO)C[C@H]1C	–	–	–	–	–
O=C(C1CCOCC1)N1CC[C@H]2[C@H](CO)Nc3ccc(-c4ccc(F)cc4)cc3[C@H]21	–	–	–	–	–
Cc1ccc(S(=O)(=O)N(C)C[C@H]2OCCCC[C@H](C)Oc3ccc(NS(=O)(=O)c4ccc(F)cc4)cc3C(=O)N([C@@H](C)CO)C[C@H]2C)cc1	–	–	25.0	–	–
COc1ccc(NC(=O)N2CCCCN3[C@@H](CO)[C@H](c4ccc(C#Cc5ccccn5)cc4)[C@@H]3C2)cc1	–	–	–	–	–
